These results are taken from ChEMBL document CHEMBL1149705, “Synthesis and antimicrobial evaluation of new chalcones containing piperazine or 2,5-dichlorothiophene moiety” (2007).

Converted amounts (≈) assume the structure as drawn.

A word on the MIC50: it is the lowest concentration that inhibits either 50% of growth or 50% of the strains tested, depending on the study. Read a low MIC50 as greater potency.

Common to all, as to assay type: functional
Assay [1] concerns Nakaseomyces glabratus. The assay can be described thus: Antifungal activity against Candida glabrata HO3 at 250 ug/ml after 48 hrs by agar well diffusion technique. Particulars: read-out: IZ. For orientation: Agar diffusion results depend on both activity and mobility in agar.
For assay [2], the system named is Aspergillus fumigatus. The assay can be described thus: Antifungal activity against Aspergillus fumigatus at 250 ug/ml after 48 hrs by agar well diffusion technique. Particulars: read-out: IZ. The essentials: (§1)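 Cup-plate agar well diffusion on nutrient agar, set for 1–1.5 h. Cups of 10 mm were bored with a sterile cork borer, and test solution was added by sterile syringe. Plates were incubated at 37 °C for 48 h. The read-out was inhibition zone diameter in mm, graded 0–6 mild, 7–13 moderate and 14–26 efficacy. Ciprofloxacin was the standard; 10% DMSO served as solvent control.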

For assay [3], the system named is Proteus vulgaris. Nature of the assay: Antibacterial activity against Proteus vulgaris at 250 ug/ml after 48 hrs by agar well diffusion technique. Particulars: read-out: IZ. The essentials: as §1
Assay [4] has as its system Staphylococcus aureus. The assay can be described thus: Antibacterial activity against Staphylococcus aureus 209p at 250 ug/ml after 48 hrs by agar well diffusion technique. Particulars: read-out: IZ. The essentials: as §1
The test system of assay [5] is Candida albicans. The assay can be described thus: Antifungal activity against Candida albicans after 48 hrs by agar well diffusion technique.
Assay [6] concerns Candida albicans. The assay can be described thus: Antifungal activity against Candida albicans at 250 ug/ml after 48 hrs by agar well diffusion technique. Particulars: read-out: IZ.
The subject of assay [7] is Pichia kudriavzevii. The assay can be described thus: Antifungal activity against Candida krusei GO3 at 250 ug/ml after 48 hrs by agar well diffusion technique. Particulars: read-out: IZ.
Assay [8] deals with Nakaseomyces glabratus. Nature of the assay: Antifungal activity against Candida glabrata HO3 after 48 hrs by agar well diffusion technique.
Assay [9] relates to Escherichia coli. Nature of the assay: Antibacterial activity against Escherichia coli ESS 2231 at 250 ug/ml after 48 hrs by agar well diffusion technique. Particulars: read-out: IZ. The essentials: as §1
Assay [10] concerns Klebsiella pneumoniae. Nature of the assay: Antibacterial activity against Klebsiella pneumoniae at 250 ug/ml after 48 hrs by agar well diffusion technique. Particulars: read-out: IZ. A digest of the protocol:
as §1

Assay [11] relates to Pichia kudriavzevii. Nature of the assay: Antifungal activity against Candida krusei GO3 after 48 hrs by agar well diffusion technique.

For `Cc1cccc(/C=C/C(=O)c2cc(Cl)sc2Cl)c1`, the zone of inhibition at 250 µg/mL in assay [1] came to 14 mm; in assay [2] it was 20 mm; in [3], 6 mm; in assay [4] it was 11 mm; in [6], 10 mm; in assay [7] it was 22 mm. In addition, the figures for the zone of inhibition at 250 µg/mL in assay [9] and in [10] were 20 mm and 10 mm, respectively. Besides, the MIC50 in [5] was found to be 51.1 µg/mL (≈ 172 µM); in assay [8], 65 µg/mL (≈ 219 µM); in assay [11], 42.3 µg/mL (≈ 142 µM).
